Test results published in ChEMBL document CHEMBL3124822, “Discovery of a rapidly metabolized, long-acting β(2) adrenergic receptor agonist with a short onset time incorporating a sulfone group suitable for once-daily dosing” (J Med Chem, 2014).

How the values were obtained:
[1] = Binding affinity to guinea pig sigma receptor; parameters: species or system Cavia porcellus
Cytochrome P450 2D6 = Cytochrome P450 2D6 (Homo sapiens, UniProt P10635); experiment: Inhibition of human CYP2D6 expressed in Escherichia coli; type: ADME
Sequence of Cytochrome P450 2D6 (P10635 whole entry, canonical isoform): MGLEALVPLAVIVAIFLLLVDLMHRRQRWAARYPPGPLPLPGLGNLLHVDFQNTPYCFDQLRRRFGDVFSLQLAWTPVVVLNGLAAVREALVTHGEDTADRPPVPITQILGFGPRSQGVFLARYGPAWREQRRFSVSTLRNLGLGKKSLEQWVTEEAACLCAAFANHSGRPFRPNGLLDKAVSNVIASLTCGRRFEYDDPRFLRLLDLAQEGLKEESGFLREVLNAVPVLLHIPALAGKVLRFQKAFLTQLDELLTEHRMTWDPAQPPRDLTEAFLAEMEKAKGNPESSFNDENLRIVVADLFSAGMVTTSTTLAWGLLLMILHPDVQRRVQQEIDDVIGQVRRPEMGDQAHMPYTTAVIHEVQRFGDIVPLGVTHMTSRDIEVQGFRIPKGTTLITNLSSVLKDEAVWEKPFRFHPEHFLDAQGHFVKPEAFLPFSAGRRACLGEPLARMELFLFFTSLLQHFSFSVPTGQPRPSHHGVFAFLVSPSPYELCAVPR
Summary of the method: (§1)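 Human CYP isoforms expressed in E. coli; IC50 from n = 3. Probe substrates diethoxyfluorescein and 7-benzyloxyquinoline are stated for CYP3A4.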

[2] = Volume of distribution at steady state in Han Wistar rat at 0.25 mg/kg, iv up to 7 hrs by LC-MS/MS analysis; type: ADME, organism-based; parameters: dose 0.25 mg/kg, route intravenous; conditions: in vivo, read-out: Vdss
Summary of the method: (§2)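 Han Wistar rats dosed 0.25 mg/kg intravenously; plasma sampled at various times up to 7 h postdose. Clearance expressed as percentage of liver blood flow.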

Hepatocyte [3] = experiment: Drug metabolism in human hepatocytes assessed as metabolite M13 formation at 12.5 uM after 2 hrs by LC-MS/MS analysis; type: ADME, cell-based
Summary of the method: (§3)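 Human hepatocytes incubated with substrate at 12.5 μM for 2 h. Products characterized by LC–MS/MS on a C18 column, 5–95% acetonitrile gradient in water with 0.1% formic acid over 8 min. Metabolites numbered by elution order. Abundance is semiquantitative from peak heights (low/medium/high), assuming equal analyte response.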

Hepatocyte [4] = experiment: Drug metabolism in human hepatocytes assessed as metabolite M15 formation at 12.5 uM after 2 hrs by LC-MS/MS analysis; type: ADME, cell-based; summary of the method: as §3
Cavia porcellus = experiment: Bronchodilatory activity in guinea pig assessed as inhibition of histamine-induced bronchoconstriction administered via nebulization 2 mins prior to histamine challenge relative to salmeterol acetate; type: functional
Summary of the method: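 Conscious guinea pigs (n = 24 per group) in a whole-body plethysmograph; agonist given by 2 min nebulization before challenge with nebulized histamine (10 mM, 1.3 min). Enhanced pause (PenH) was recorded for 15 min as the index of airway obstruction. Potency was expressed as EC90 by nebulizer concentration and compared with salmeterol acetate.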

Hepatocyte [5] = experiment: Drug metabolism in human hepatocytes assessed as metabolite M2 formation at 12.5 uM after 2 hrs by LC-MS/MS analysis; type: ADME, cell-based; summary of the method: as §3
[6] = Plasma protein binding in rat; type: ADME, cell-free; conditions: read-out: PPB (converted)
Cytochrome P450 3A4 [7] = biological target: T1, Cytochrome P450 3A4 (Homo sapiens, UniProt P08684); experiment: Inhibition of human CYP3A4 expressed in Escherichia coli using 7-benzyloxyquinoline as substrate; type: ADME; summary of the method: as §1
T1 sequence (P08684 whole entry): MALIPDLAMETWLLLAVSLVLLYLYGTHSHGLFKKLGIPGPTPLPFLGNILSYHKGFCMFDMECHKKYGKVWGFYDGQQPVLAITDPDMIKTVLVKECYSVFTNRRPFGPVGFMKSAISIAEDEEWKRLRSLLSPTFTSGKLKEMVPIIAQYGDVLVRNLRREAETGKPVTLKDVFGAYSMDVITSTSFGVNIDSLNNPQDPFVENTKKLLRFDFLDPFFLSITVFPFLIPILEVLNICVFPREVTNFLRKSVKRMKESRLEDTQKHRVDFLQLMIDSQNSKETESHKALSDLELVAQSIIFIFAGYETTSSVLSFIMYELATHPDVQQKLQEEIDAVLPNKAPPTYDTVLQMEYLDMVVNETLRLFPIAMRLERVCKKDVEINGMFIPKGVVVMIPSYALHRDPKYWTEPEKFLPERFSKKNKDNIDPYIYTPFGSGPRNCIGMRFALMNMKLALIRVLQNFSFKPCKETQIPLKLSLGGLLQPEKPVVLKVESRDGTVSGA

Cytochrome P450 3A4 [8] = biological target: T1, Cytochrome P450 3A4; experiment: Inhibition of human CYP3A4 expressed in Escherichia coli using diethoxyfluorescein as substrate; type: ADME; summary of the method: as §1
[9] = Half life in Han Wistar rat at 0.25 mg/kg, iv up to 7 hrs by LC-MS/MS analysis; type: ADME, organism-based; parameters: dose 0.25 mg/kg, route intravenous; conditions: in vivo; summary of the method: as §2
Cytochrome P450 1A2 = biological target: T2, Cytochrome P450 1A2 (Homo sapiens, UniProt P05177); experiment: Inhibition of human CYP1A2 expressed in Escherichia coli; type: ADME; summary of the method: as §1
T2 sequence (P05177 whole entry): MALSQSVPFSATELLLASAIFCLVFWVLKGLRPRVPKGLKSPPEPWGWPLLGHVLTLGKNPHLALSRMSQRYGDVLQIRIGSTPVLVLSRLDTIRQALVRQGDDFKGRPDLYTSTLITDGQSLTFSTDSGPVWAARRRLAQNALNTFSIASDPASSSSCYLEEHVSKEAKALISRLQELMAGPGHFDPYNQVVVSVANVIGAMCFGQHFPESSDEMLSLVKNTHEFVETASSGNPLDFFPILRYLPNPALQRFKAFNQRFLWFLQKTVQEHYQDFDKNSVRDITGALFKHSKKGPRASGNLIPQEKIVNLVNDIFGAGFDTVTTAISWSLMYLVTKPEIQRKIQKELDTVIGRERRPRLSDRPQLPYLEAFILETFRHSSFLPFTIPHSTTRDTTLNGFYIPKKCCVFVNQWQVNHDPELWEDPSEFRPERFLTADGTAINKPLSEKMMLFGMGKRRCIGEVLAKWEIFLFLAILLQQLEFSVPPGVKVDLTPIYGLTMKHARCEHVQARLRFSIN

Hepatocyte [10] = experiment: Drug metabolism in human hepatocytes assessed as metabolite M12 formation at 12.5 uM after 2 hrs by LC-MS/MS analysis; type: ADME, cell-based; summary of the method: as §3
L5178Y = experiment: Genotoxicity against mouse L5178Y cells; type: toxicity, cell-based
Summary of the method: (§4)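 Acetate and 4-biphenylsulfonate salts screened in Ames and mouse lymphoma L5178Y assays, with and without a rat liver metabolic activation system.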

Liver microsome [11] = experiment: Clearance in dog liver microsomes; type: ADME, Canis lupus familiaris
Summary of the method: (§5)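 Compound incubated with liver microsomes; in vitro metabolic clearance expressed as (mL/min)/g liver.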

[12] = biological target: Beta-1 adrenergic receptor (Homo sapiens, UniProt P08588); experiment: Agonist activity at human beta1 adrenoceptor transfected in CHO cells assessed as cyclic AMP accumulation after 45 mins by fluorescence polarization assay; type: cell-based
Sequence of Beta-1 adrenergic receptor (P08588 whole entry): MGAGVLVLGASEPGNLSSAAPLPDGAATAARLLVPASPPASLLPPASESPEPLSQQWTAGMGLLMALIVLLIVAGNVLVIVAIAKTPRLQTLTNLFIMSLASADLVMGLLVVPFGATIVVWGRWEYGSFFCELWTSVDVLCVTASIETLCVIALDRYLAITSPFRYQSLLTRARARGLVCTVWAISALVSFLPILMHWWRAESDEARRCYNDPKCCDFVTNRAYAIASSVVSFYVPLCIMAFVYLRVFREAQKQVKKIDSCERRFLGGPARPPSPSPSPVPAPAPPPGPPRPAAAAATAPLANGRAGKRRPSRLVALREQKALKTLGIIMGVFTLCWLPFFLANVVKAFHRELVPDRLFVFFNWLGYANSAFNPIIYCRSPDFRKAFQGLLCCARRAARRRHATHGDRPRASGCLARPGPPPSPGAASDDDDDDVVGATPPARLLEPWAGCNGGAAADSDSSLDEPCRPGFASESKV

[13] = Plasma clearance in beagle dog at 0.05 mg/kg, iv up to 8 hrs by LC-MS/MS analysis; type: ADME, organism-based, Canis lupus familiaris; parameters: dose 0.05 mg/kg, route intravenous
Summary of the method: (§6)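 Beagle dogs dosed 0.05 mg/kg intravenously; plasma collected at various time points up to 8 h postdose.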

[14] = Volume of distribution at steady state in beagle dog at 0.05 mg/kg, iv up to 8 hrs by LC-MS/MS analysis; type: ADME, organism-based, Canis lupus familiaris; parameters: dose 0.05 mg/kg, route intravenous; conditions: in vivo, read-out: Vdss; summary of the method: as §6
Hepatocyte [15] = experiment: Drug metabolism in human hepatocytes assessed as metabolite M11 formation at 12.5 uM after 2 hrs by LC-MS/MS analysis; type: ADME, cell-based; summary of the method: as §3
[16] = Ratio of drug uptake from blood to plasma in rat; type: ADME
Summary of the method: (§7)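 In vitro partitioning of the compound into the cellular fraction of rat, dog and human blood, reported as the blood:plasma ratio.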

[17] = Oral absorption in Han Wistar rat at 2 mg/kg up to 7 hrs by LC-MS/MS analysis; type: ADME, organism-based; parameters: dose 2 mg/kg; conditions: in vivo, read-out: Fa
Summary of the method: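 Rat oral absorption from hepatic portal vein plasma, corrected for systemic circulation levels, after β-glucuronidase treatment of samples (deconjugated HPV model). Expressed as h·ng/mL.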

Salmonella typhimurium [18] = experiment: Genotoxicity in Salmonella typhimurium by Ames assay; type: toxicity, organism-based; conditions: salmonella enterica subsp. enterica serovar typhimurium; summary of the method: as §4
[19] = biological target: Beta-3 adrenergic receptor (Homo sapiens, UniProt P13945); experiment: Agonist activity at human beta3 adrenoceptor transfected in CHO cells assessed as cyclic AMP accumulation after 45 mins by fluorescence polarization assay; type: cell-based
Sequence of Beta-3 adrenergic receptor (P13945 whole entry): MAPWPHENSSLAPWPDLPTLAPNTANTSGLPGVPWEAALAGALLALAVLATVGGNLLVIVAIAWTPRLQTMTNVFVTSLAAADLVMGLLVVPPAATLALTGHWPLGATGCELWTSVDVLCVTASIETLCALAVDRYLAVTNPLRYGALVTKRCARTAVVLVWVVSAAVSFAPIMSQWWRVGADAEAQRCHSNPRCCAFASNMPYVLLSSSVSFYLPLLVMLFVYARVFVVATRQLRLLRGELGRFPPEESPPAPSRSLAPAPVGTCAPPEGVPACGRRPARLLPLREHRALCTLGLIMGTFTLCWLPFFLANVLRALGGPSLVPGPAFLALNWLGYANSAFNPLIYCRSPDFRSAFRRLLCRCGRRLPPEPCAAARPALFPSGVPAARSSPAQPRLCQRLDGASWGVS

Liver microsome [20] = experiment: Clearance in human liver microsomes; type: ADME; summary of the method: as §5
[21] = biological target: 5-hydroxytryptamine receptor 1B (Homo sapiens, UniProt P28222); experiment: Binding affinity to human 5HT1B receptor
Sequence of 5-hydroxytryptamine receptor 1B (P28222 whole entry): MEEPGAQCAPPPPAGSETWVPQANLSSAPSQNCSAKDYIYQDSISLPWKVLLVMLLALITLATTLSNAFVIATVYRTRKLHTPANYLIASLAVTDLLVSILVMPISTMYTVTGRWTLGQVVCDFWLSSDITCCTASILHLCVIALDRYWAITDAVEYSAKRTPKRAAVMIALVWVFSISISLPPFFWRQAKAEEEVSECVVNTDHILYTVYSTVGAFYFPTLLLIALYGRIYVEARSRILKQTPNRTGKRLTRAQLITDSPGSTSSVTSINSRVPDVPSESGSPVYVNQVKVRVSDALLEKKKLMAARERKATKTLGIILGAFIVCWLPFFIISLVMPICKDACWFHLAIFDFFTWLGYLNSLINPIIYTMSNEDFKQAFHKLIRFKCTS

Hepatocyte [22] = experiment: Drug metabolism in human hepatocytes assessed as metabolite M10 formation at 12.5 uM after 2 hrs by LC-MS/MS analysis; type: ADME, cell-based; summary of the method: as §3
[23] = Ratio of drug uptake from blood to plasma in dog; type: ADME, Canis lupus familiaris; summary of the method: as §7
[24] = Oral bioavailability in beagle dog at 0.25 mg/kg up to 8 hrs by LC-MS/MS analysis; type: ADME, organism-based, Canis lupus familiaris; conditions: in vivo
Summary of the method: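 Beagle dogs dosed 0.25 mg/kg orally, with 0.05 mg/kg iv reference arm; plasma collected at various time points up to 8 h postdose.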

[25] = Plasma protein binding in human; type: ADME, cell-free; conditions: read-out: PPB (converted)
[26] = Plasma protein binding in guinea pig; type: ADME, cell-free, Cavia porcellus; conditions: read-out: PPB (converted)
Rattus norvegicus = experiment: Clearance in Han Wistar rat at 0.25 mg/kg, iv up to 7 hrs by LC-MS/MS analysis relative to liver blood flow; type: ADME, organism-based; parameters: dose 0.25 mg/kg, route intravenous; conditions: in vivo; summary of the method: as §2
Salmonella typhimurium [27] = experiment: Genotoxicity in Salmonella typhimurium by Ames assay in presence of rat liver metabolic activation system; type: toxicity, organism-based; conditions: salmonella enterica subsp. enterica serovar typhimurium; summary of the method: as §4
[28] = Oral bioavailability in Han Wistar rat at 2 mg/kg up to 7 hrs by LC-MS/MS analysis; type: ADME, organism-based; conditions: in vivo

- pIC50 [1]: 6.8
- IC50 (Cytochrome P450 2D6): 6400 nM
- Vd [2]: 1.1 L/kg
- Drug metabolism (Hepatocyte [3]): Active
- Drug metabolism (Hepatocyte [4]): Active
- Drug metabolism (Hepatocyte [5]): Active
- fraction unbound [6]: 0.02
- IC50 (Cytochrome P450 3A4 [7]): 3800 nM
- IC50 (Cytochrome P450 3A4 [8]): 1600 nM
- half-life [9]: 30 min
- IC50 (Cytochrome P450 1A2): > 100000 nM
- Drug metabolism (Hepatocyte [10]): Active
- CLH (Liver microsome [11]): 5 mL/min/g
- EC50 [12]: 501 nM
- clearance [13]: 3.7 mL/min/kg
- Vd [14]: 0.1 L/kg
- Drug metabolism (Hepatocyte [15]): Active
- blood plasma ratio [16]: 1.3
- AUC at 7 h [17]: 15.9 ng·h/mL
- EC50 [19]: 794 nM
- CLH (Liver microsome [20]): 8 mL/min/g
- IC50 [21]: 100 nM
- Drug metabolism (Hepatocyte [22]): Active
- blood plasma ratio [23]: 0.6
- bioavailability [24]: 3%
- fraction unbound [25]: 0.02
- fraction unbound [26]: 0.03
- CL (Rattus norvegicus): 62%
- bioavailability [28]: < 2%
SMILES: CC(=O)O.O=S(=O)(c1cccc(CCCCOCCCCCCNC[C@H](O)c2ccc(O)c(CO)c2)c1)C1CCCC1
- fold change (FC) (Cavia porcellus): 5
- Activity (L5178Y): Non-toxic
- Activity (Salmonella typhimurium [18]): Non-toxic
- Activity (Salmonella typhimurium [27]): Non-toxic
